Measured values as given in publication PMC6311382 (Angewandte Chemie (International ed. in English), 2015).

Columns and labels:
H. pylori HtrA [1] = molecular target: T1, H. pylori HtrA (Helicobacter pylori, UniProt G2J5T2); assay: SPR binding affinity and kinetics to HtrA
T1 sequence (G2J5T2 18-475): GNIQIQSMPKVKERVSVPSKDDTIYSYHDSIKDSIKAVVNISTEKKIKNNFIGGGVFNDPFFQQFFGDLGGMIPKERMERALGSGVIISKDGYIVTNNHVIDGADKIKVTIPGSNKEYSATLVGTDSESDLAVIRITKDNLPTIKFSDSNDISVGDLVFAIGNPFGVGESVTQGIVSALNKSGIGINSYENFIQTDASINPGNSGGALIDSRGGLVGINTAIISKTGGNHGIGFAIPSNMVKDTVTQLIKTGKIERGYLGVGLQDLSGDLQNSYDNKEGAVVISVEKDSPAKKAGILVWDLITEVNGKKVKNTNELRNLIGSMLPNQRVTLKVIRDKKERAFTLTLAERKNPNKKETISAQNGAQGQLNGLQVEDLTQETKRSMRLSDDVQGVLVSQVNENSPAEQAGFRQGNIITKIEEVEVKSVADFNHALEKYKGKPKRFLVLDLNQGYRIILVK

[2] = type: physicochemical; conditions: dynamic light scattering
H. pylori HtrA [3] = molecular target: T1, H. pylori HtrA; assay: Western blot analysis of recombinant E-cadherin cleavage by HtrA; type: biochemical
Summary of the method: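 Recombinant full-length 130 kDa E-cadherin is incubated with H. pylori HtrA and test compound at a range of concentrations. HtrA proteolysis is read by Western blot as generation of the roughly 90 kDa soluble E-cadherin fragment.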

[4] = system: wild-type H. pylori transmigration; assay: Transwell migration assay across polarized MKN-28 epithelial layer; type: cell-based, Helicobacter pylori; conditions: 50 μM, 24 h, MKN-28 cells
Summary of the method: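 Wild-type H. pylori crossing a polarized epithelial layer of human gastric adenocarcinoma MKN-28 cells in a transwell system, followed for 24 h with test compound at two concentrations. Transmigrated bacteria are read as colony-forming units. Significance at 24 h is tested by one-way ANOVA (Dunnett) against the untreated control.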

[5] = system: wild-type Campylobacter jejuni transmigration; assay: Transwell migration assay, Campylobacter jejuni; type: cell-based; conditions: 50 and 100 μM, 24 h
Summary of the method: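 Transmigration of wild-type Campylobacter jejuni is followed over 24 h with test compound at two concentrations. Bacteria are counted as colony-forming units. N = 3 independent experiments. Significance at 24 h is tested by one-way ANOVA (Dunnett) against the untreated control.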

H. pylori HtrA [6] = molecular target: T1, H. pylori HtrA; assay: 1H STD NMR binding experiment; conditions: 10 μM HtrA

| SMILES | koff (H. pylori HtrA [1]) | LE (ligand efficiency) (H. pylori HtrA [1]; = −1.4 logKD/(number of non-hydrogen atoms)) | solubility kinetic [2] | proteolytic activity of HtrA (H. pylori HtrA [3]; at 50 μM) | concentration at which inhibition of E-cadherin cleavage is seen (H. pylori HtrA [3]; recombinant E-cadherin) | inhibition of H. pylori transmigration [4] | inhibition of C. jejuni transmigration, compared with H. pylori [5] | saturation transfer / binding to HtrA (H. pylori HtrA [6]) |
| --- | --- | --- | --- | --- | --- | --- | --- | --- |
| Cc1ccc(C)n1[C@@H](Cc1ccc(-c2ccc(C(=O)O)o2)cc1)C(=O)O [Compound 2] | 1.8 s⁻¹ | 0.24 | > 100 µM | blocked | 10 µM | significant effects | strikingly dissimilar outcome | direct binding |
| CO[C@@H]1O[C@H](CO)[C@@H](O)[C@H](O)[C@H]1O [β-methyl-D-glucoside, reference compound] |  |  |  |  |  |  |  | no saturation transfer |
